37 molecules from ChEMBL document CHEMBL3822416, “Design, Synthesis, and Structure-Activity Relationship Study of Novel Indole-2-carboxamide Derivatives as Anti-inflammatory Agents for the Treatment of Sepsis” (J Med Chem, 2016) can be followed below.

Test [1] concerns RAW264.7. Description: Inhibition of LPS-induced IL6 production in mouse RAW264.7 cells at 10 uM preincubated for 30 mins prior to LPS challenge measured after 24 hrs by ELISA. The class given is functional. Summed up: (§1)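 RAW 264.7 cells (ATCC) were grown in DMEM with 10% FBS and penicillin/streptomycin at 37 °C, 5% CO2. Cells were seeded at 400,000/well and incubated for 24 h, pretreated with compound for 30 min, then given 0.5 µg/mL LPS for 24 h. Medium TNF-α or IL-6 was measured by ELISA and normalized to total protein of viable cell pellets.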

Test [2] relates to RAW264.7. The experiment in a line: Inhibition of LPS-induced TNF-alpha production in mouse RAW264.7 cells at 10 uM preincubated for 30 mins prior to LPS challenge measured after 24 hrs by ELISA. It counts as functional. Summed up:
as §1

In test [3] the test system is RAW264.7. The experiment in a line: Inhibition of LPS-induced TNF-alpha production in mouse RAW264.7 cells preincubated for 30 mins prior to LPS challenge measured after 24 hrs by ELISA. It counts as functional, cell-based. The method, boiled down:
as §1

Test [4] concerns RAW264.7. Description: Inhibition of LPS-induced IL6 production in mouse RAW264.7 cells preincubated for 30 mins prior to LPS challenge measured after 24 hrs by ELISA. It counts as functional, cell-based. The method, boiled down:
as §1

The mark [5] stands for this setting: Mus musculus, RAW264.7, read-out: IC50.

The source made the active and inactive calls. No cut-off for these calls is given here.

Turning to `COc1ccc(Cn2c(C(=O)Nc3ccc(N4CCN(C)CC4)cc3)cc3cc([N+](=O)[O-])ccc32)cc1`, the inhibition at 10 µM came out at 64.3% with RAW264.7 [1] and 41.4% in the test with RAW264.7 [2].
For `COc1ccc(CCNC(=O)c2cc3cc([N+](=O)[O-])ccc3[nH]2)cc1` the same measures were 11.8% and 9.75%.
On to `CN1CCN(c2ccc(NC(=O)c3cc4cc([N+](=O)[O-])ccc4n3Cc3ccc(Br)cc3)cc2)CC1`, for which the inhibition at 10 µM in the test on RAW264.7 [1] was 93%; with RAW264.7 [2], 31.1%.
In the case of `Cc1ccc(C)c(COc2ccc(NC(=O)c3cc4cc([N+](=O)[O-])ccc4[nH]3)cc2Cl)c1`, the inhibition at 10 µM in the test with RAW264.7 [1] worked out at 24.9%; in the test with RAW264.7 [2] it was 2.89%.
For the molecule `O=C(Nc1ccc(OCc2ccc(C(F)(F)F)cc2)c(Cl)c1)c1cc2cc([N+](=O)[O-])ccc2[nH]1`, the inhibition at 10 µM with RAW264.7 [1] is 29.2%. In addition, in the test with RAW264.7 [2], the inhibition entry is “inactive”.
As to `CN1CCN(c2ccc(NC(=O)c3cc4cc([N+](=O)[O-])ccc4[nH]3)cc2)CC1`, the inhibition at 10 µM in the test with RAW264.7 [1] is 91%; with RAW264.7 [2], 62.5%.
Consider `COc1cccc(COc2ccc(NC(=O)c3cc4cc([N+](=O)[O-])ccc4[nH]3)cc2Cl)c1`, for which the inhibition at 10 µM with RAW264.7 [1] was found to be 21.9%. In the test on RAW264.7 [2], the inhibition result is “inactive”.
On to `O=C(Nc1ccc(OCc2cc(F)cc(F)c2)cc1)c1cc2cc([N+](=O)[O-])ccc2[nH]1`, for which 10 µM produced 11.2% inhibition with RAW264.7 [1]. Also, the inhibition entry in the test on RAW264.7 [2] is “inactive”.
Turning to `C=CC(=O)Nc1ccc2c(c1)cc(C(=O)Nc1ccc(N3CCN(C)CC3)cc1)n2Cc1ccc(C(F)(F)F)cc1`, the IC50 is 1050 nM with RAW264.7 [3] (setting [5]) and 6.28 µM in the test with RAW264.7 [4] (setting [5]).
On to `COc1ccc2c(c1)c(CC(=O)O)c(C)n2C(=O)c1ccc(Cl)cc1` [INDOMETHACIN], for which the inhibition at 10 µM was 53.6% in the test with RAW264.7 [1] and 24.1% in the test on RAW264.7 [2].
For `COc1ccc(NC(=O)c2cc3cc([N+](=O)[O-])ccc3[nH]2)cc1` the same measures were 52.8% and 8.17%.
Molecule `O=C(Nc1ccc(OCc2ccc(Cl)cc2)cc1)c1cc2cc([N+](=O)[O-])ccc2[nH]1` gave an inhibition at 10 µM in the test on RAW264.7 [1] of 4.28%. Moreover, the inhibition result with RAW264.7 [2] is “inactive”.
Taken in the same sequence, the figures for `O=C(Nc1ccc(OCc2cccc(F)c2)cc1)c1cc2cc([N+](=O)[O-])ccc2[nH]1` were 4.42% and “inactive”.
Taken in the same sequence, the figures for `Cc1ccc(COc2ccc(NC(=O)c3cc4cc([N+](=O)[O-])ccc4[nH]3)cc2)cc1` were 1.98% and “inactive”.
Take `CCOc1ccc(NC(=O)c2cc3cc([N+](=O)[O-])ccc3[nH]2)cc1`: the inhibition at 10 µM in the test on RAW264.7 [1] worked out at 41.1%; in the test with RAW264.7 [2], 33.8%.
In the case of `CC(C)=CCOc1ccc(NC(=O)c2cc3cc([N+](=O)[O-])ccc3[nH]2)cc1`, the figures for the inhibition at 10 µM in the test on RAW264.7 [1] and in the test on RAW264.7 [2] were 56.5% and 38.6%, respectively.
For the molecule `CN1CCN(c2ccc(NC(=O)c3cc4cc(NS(C)(=O)=O)ccc4n3Cc3ccc(C(F)(F)F)cc3)cc2)CC1`, the IC50 in the test on RAW264.7 [3] (setting [5]) is 1970 nM; in the test on RAW264.7 [4] (setting [5]) it was 4.91 µM.
For `CCC(=O)Nc1ccc2c(c1)cc(C(=O)Nc1ccc(N3CCN(C)CC3)cc1)n2Cc1ccc(C(F)(F)F)cc1` the same measures were 4100 nM and 3.33 µM.
The molecule `COc1ccc(COc2ccc(NC(=O)c3cc4cc([N+](=O)[O-])ccc4[nH]3)cc2Cl)cc1` gave an inhibition at 10 µM in the test on RAW264.7 [1] of 24.8%. Besides, the inhibition result with RAW264.7 [2] is “inactive”.
Regarding `COc1cc(COc2ccc(NC(=O)c3cc4cc([N+](=O)[O-])ccc4[nH]3)cc2Cl)cc(OC)c1`, the values for the inhibition at 10 µM in the test on RAW264.7 [1] and with RAW264.7 [2] were 29% and 7.67%, respectively.
For `O=C(NCCc1ccccc1)c1cc2cc([N+](=O)[O-])ccc2[nH]1` the same measures were 8.71% and 2.58%.
For `CN1CCN(c2ccc(NC(=O)c3cc4cc([N+](=O)[O-])ccc4n3C)cc2)CC1` the same measures were 87.2% and 16%.
For `C=CCn1c(C(=O)Nc2ccc(N3CCN(C)CC3)cc2)cc2cc([N+](=O)[O-])ccc21` the same measures were 58.2% and 12.7%.
Turning to `O=C(Nc1ccc(OCc2cccc(F)c2)c(Cl)c1)c1cc2cc([N+](=O)[O-])ccc2[nH]1`, the inhibition entry with RAW264.7 [1] and with RAW264.7 [2] was “inactive” throughout.
For the molecule `O=C(Nc1ccc(OCc2c(Cl)cccc2Cl)c(Cl)c1)c1cc2cc([N+](=O)[O-])ccc2[nH]1`, in the test on RAW264.7 [1], the inhibition at 10 µM worked out at 29.8%. In addition, the inhibition result in the test on RAW264.7 [2] is “inactive”.
As for `CN1CCN(c2ccc(NC(=O)c3cc4cc([N+](=O)[O-])ccc4n3Cc3cccc(F)c3)cc2)CC1`, the figures for the inhibition at 10 µM in the test with RAW264.7 [1] and in the test with RAW264.7 [2] were 86.4% and 22.8%, respectively.
`O=C(Nc1ccc(OCc2ccccc2)c(Cl)c1)c1cc2cc([N+](=O)[O-])ccc2[nH]1` gave an inhibition at 10 µM with RAW264.7 [1] of 21.5%. The inhibition result with RAW264.7 [2] was “inactive”.
On to `O=C(Nc1ccc(N2CCOCC2)cc1)c1cc2cc([N+](=O)[O-])ccc2[nH]1`, for which the values for the inhibition at 10 µM in the test on RAW264.7 [1] and in the test on RAW264.7 [2] were 38% and 18%, respectively.
Consider `CN1CCN(c2ccc(NC(=O)c3cc4cc([N+](=O)[O-])ccc4n3Cc3ccc(C(F)(F)F)cc3)cc2)CC1`, for which the results for the inhibition at 10 µM with RAW264.7 [1] and in the test on RAW264.7 [2] were 98.7% and 75.1%, respectively. Further, the results for the IC50 in the test with RAW264.7 [3] (setting [5]) and in the test on RAW264.7 [4] (setting [5]) were 2740 nM and 5.09 µM, respectively.
Take `Cc1cc2cc(NC(=O)c3cc4cc([N+](=O)[O-])ccc4[nH]3)ccc2[nH]1`: the inhibition at 10 µM with RAW264.7 [1] was 37%; with RAW264.7 [2], 7.53%.
Take `CN1CCN(c2ccc(NC(=O)c3cc4cc(NC(=O)CCl)ccc4n3Cc3ccc(C(F)(F)F)cc3)cc2)CC1`: the results for the IC50 with RAW264.7 [3] (setting [5]) and with RAW264.7 [4] (setting [5]) were 6030 nM and 2.99 µM, respectively.
On to `CN1CCN(c2ccc(NC(=O)c3cc4cc(N)ccc4n3Cc3ccc(C(F)(F)F)cc3)cc2)CC1`, for which the IC50 result in the test with RAW264.7 [3] (raw264.7) and with RAW264.7 [4] (raw264.7) was “Not Active” each time.
Take `COc1cc(NC(=O)c2cc3cc([N+](=O)[O-])ccc3[nH]2)cc(OC)c1OC`: the inhibition at 10 µM with RAW264.7 [1] stood at 62.3%; in the test with RAW264.7 [2], 45.8%.
As to `CN1CCN(c2ccc(NC(=O)c3cc4cc([N+](=O)[O-])ccc4n3Cc3ccc(Cl)cc3)cc2)CC1`, the inhibition at 10 µM in the test on RAW264.7 [1] was found to be 97.2%; with RAW264.7 [2] it was 67%.
Taken in the same sequence, the figures for `CN1CCN(c2ccc(NC(=O)c3cc4cc([N+](=O)[O-])ccc4n3Cc3c(Cl)cccc3Cl)cc2)CC1` were 93.3% and 52.7%.
`COc1cc(NC(=O)c2cc3cc([N+](=O)[O-])ccc3[nH]2)cc(OC)c1`: the results for the inhibition at 10 µM with RAW264.7 [1] and in the test with RAW264.7 [2] were 31.3% and 17.2%, respectively.
Taken in the same sequence, the figures for `O=C(Nc1ccccc1)c1cc2cc([N+](=O)[O-])ccc2[nH]1` were 49.6% and 17.5%.
